Measured values from ChEMBL document CHEMBL6153131, “Rational Design and Optimization of a Potent IDO1 Proteolysis Targeting Chimera (PROTAC)” (J Med Chem, 2025).
Active and inactive are the calls of the source. No cut-off for these calls is given here.

What was measured:
[1] = target: T1, Protein cereblon/Indoleamine 2,3-dioxygenase 1 (Homo sapiens, UniProt P14902+Q96SW2); test: PROTAC activity at CRBN/N-terminal HiBiT-tagged IDO1 (unknown origin) transfected in human U87 cells assessed as induction of IDO1 degradation by measuring maximum efficacy pretreated with IFN-gamma for 24 hrs followed by compound addition and measured after 24 hrs by Nano-Glo HiBiT assay relative to control; format: cell-based
Summary of the method: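 U87 cells carrying HiBiT knocked in by CRISPR/Cas9 at the IDO1 N-terminus, treated for 24 h. Degradation read as loss of luminescence. DC50 fitted from the lowest concentration up to maximal degradation, excluding hook-effect points; triplicate mean ± SD.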

[2] = target: T1, Protein cereblon/Indoleamine 2,3-dioxygenase 1; test: PROTAC activity at CRBN/IDO1 in human U87 cells assessed as induction of IDO1 degradation at 100 nM at 0.5 uM pretreated with IFN-gamma for 24 hrs followed by compound addition and measured after 24 hrs in presence of MLN4924 by Western blotting analysis; format: cell-based
[3] = target: T1, Protein cereblon/Indoleamine 2,3-dioxygenase 1; test: PROTAC activity at CRBN/IDO1 in human KNS-42 cells assessed as induction of IDO1 degradation pretreated with IFN-gamma for 24 hrs followed by compound addition and measured after 24 hrs by Western blotting analysis; format: cell-based; settings: dose 50-100 nM
Summary of the method: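 Cells had IDO1 induced with IFNγ, then were treated at the indicated concentrations for 24 h. Lines: PDX-6 and PDX-38 adult GBM PDX cells, U87 overexpressing GFP-fused IDO1, PC-3, KNS42, MDA-MB-231, SW-1990 and SKOV-3. Lysates probed for IDO1 and GAPDH by Western blot; representative of 3 separate replicates.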

[4] = target: T1, Protein cereblon/Indoleamine 2,3-dioxygenase 1; test: PROTAC activity at CRBN/IDO1 in human U87 cells assessed as induction of IDO1 degradation by measuring remaining activity at 1 uM pretreated with IFN-gamma for 24 hrs followed by compound addition and measured after 24 hrs by Western blotting analysis (reference value: 100%); format: cell-based
Summary of the method: (§1)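 U87 cells given an extended dose range of PROTAC for 24 h, then Western blot for IDO1. IFNγ-induced IDO1 levels normalised to untreated samples. n = 3 independent experiments; mean ± SEM.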

[5] = target: T1, Protein cereblon/Indoleamine 2,3-dioxygenase 1; test: PROTAC activity at CRBN/IDO1 in human U87 cells assessed as induction of IDO1 degradation by measuring remaining activity at 0.3 uM pretreated with IFN-gamma for 24 hrs followed by compound addition and measured after 24 hrs by Western blotting analysis (reference value: 100%); format: cell-based; summary of the method: as §1
[6] = target: T1, Protein cereblon/Indoleamine 2,3-dioxygenase 1; test: PROTAC activity at CRBN/IDO1 in human U87 cells assessed as induction of IDO1 degradation by measuring remaining activity at 0.003 uM incubated for 24 hrs by Western blotting analysis (reference value: 100%); format: cell-based
[7] = test system: KNS-42; test: Inhibition of kynurenine production in human KNS-42 cells pretreated with IFN-gamma for 24 hrs followed by compound addition and measured after 24 hrs by Ehrlich's reagent based analysis; format: functional, cell-based; settings: dose 50-100 nM
[8] = target: T1, Protein cereblon/Indoleamine 2,3-dioxygenase 1; test: PROTAC activity at CRBN/IDO1 in human GBM43 cell assessed as induction of IDO1 degradation at 0.003 uM pretreated with IFN-gamma for 24 hrs followed by compound addition and measured after 24 hrs by Western blotting analysis (reference value: 100%); format: cell-based
Summary of the method: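 GBM43 patient-derived cells given an extended dose range of PROTAC for 24 h. Protein analysed by Western blot for IDO1, and IFNγ-induced IDO1 normalised to untreated samples. n = 3 independent experiments; data as mean ± SEM.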

[9] = target: T1, Protein cereblon/Indoleamine 2,3-dioxygenase 1; test: PROTAC activity at CRBN/IDO1 in human U87 cells assessed as induction of IDO1 degradation at 100 nM pretreated with IFN-gamma for 24 hrs followed by compound addition and measured after 24 hrs in presence of NU223618 by Western blotting analysis; format: cell-based
[10] = target: T1, Protein cereblon/Indoleamine 2,3-dioxygenase 1; test: PROTAC activity at CRBN/IDO1 in human U87 cells assessed as induction of IDO1 degradation by measuring remaining activity at 3 uM pretreated with IFN-gamma for 24 hrs followed by compound addition and measured after 24 hrs by Western blotting analysis (reference value: 100%); format: cell-based; summary of the method: as §1
[11] = target: T1, Protein cereblon/Indoleamine 2,3-dioxygenase 1; test: Binding affinity to CRBN/6His-tagged recombinant IDO1 (unknown origin) assessed as ternary complex formation by measuring half life by Biolayer Interferometry assay; format: protein assay
[12] = test system: Kelly; test: Downregulation of ADO protein level in human Kelly cells at 1 uM incubated for 24 hrs by proteomics analysis; format: functional, cell-based
[13] = test system: U-87MG ATCC; test: Inhibition of kynurenine production in human U87 cells overexpressing GFP-fused IDO1 cells pretreated with IFN-gamma for 24 hrs followed by compound addition and measured after 24 hrs by Ehrlich's reagent based analysis; format: functional, cell-based; settings: dose 50-100 nM

T1 sequence (P14902 whole entry, looked up): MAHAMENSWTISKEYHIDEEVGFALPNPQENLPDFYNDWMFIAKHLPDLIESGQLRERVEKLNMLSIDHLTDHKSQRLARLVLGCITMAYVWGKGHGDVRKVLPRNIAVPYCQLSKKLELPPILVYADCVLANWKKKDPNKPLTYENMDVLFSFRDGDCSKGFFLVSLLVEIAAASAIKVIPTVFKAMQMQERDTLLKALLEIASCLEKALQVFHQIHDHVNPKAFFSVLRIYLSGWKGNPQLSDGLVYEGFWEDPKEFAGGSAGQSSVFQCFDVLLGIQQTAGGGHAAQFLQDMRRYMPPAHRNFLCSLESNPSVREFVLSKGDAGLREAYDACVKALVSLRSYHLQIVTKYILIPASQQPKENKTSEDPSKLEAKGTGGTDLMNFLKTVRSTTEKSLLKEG
T1 sequence (Q96SW2 whole entry, looked up): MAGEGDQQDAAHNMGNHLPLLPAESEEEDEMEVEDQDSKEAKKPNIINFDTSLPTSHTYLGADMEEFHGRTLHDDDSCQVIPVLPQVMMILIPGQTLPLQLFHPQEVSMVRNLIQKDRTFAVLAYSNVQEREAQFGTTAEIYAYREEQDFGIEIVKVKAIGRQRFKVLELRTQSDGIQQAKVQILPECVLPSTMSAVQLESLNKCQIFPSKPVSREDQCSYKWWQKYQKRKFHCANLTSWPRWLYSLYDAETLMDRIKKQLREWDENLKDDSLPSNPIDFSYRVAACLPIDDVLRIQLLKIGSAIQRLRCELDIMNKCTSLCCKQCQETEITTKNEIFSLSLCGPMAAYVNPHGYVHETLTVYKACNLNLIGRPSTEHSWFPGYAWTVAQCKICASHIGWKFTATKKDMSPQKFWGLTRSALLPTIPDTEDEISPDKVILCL

C[C@@H](C(=O)Nc1cccc(OC2CCN(C(=O)CN3CCC(N4CCN(c5ccc6c(c5)C(=O)N(C5CCC(=O)NC5=O)C6=O)CC4)CC3)CC2)c1)[C@H]1CC[C@@H](c2ccnc3ccc(F)cc32)CC1 (stereo partly drawn)
Emax [1]: 63%
Activity [2]: inactive
Activity [3]: Dose-dependent-effect
Activity [4]: 35%
Activity [5]: 20%
Activity [6]: 71%
inhibition [7]: Dose-dependent-effect
Activity [8]: 75%
Activity [9]: inactive
Activity [10]: 55%
T1/2 [11]: 17.3 min
Activity [12]: Active
inhibition [13]: Dose-dependent-effect
